DENV2 CPE rescue: inhibitors of DENV2 cytopathic effect, primary screen, cell-based, plate reader, single concentration. DENV2-infected cells, cytopathic effect rescue. CPE inhibition, % at 9.99 µM. 350,000 compounds, 1.7% hits; in the data active = CPE inhibition above about 20%, passing the limit was not always enough; inconclusive = no clear call, values can overlap the other calls; tested in BHK-21 cells
miR122 inh: miR-122 Renilla sensor signal increase in Huh7, primary screen, miR-122 inhibitor project, cell-based, single point, plate reader | Huh7 miR-122 Renilla luciferase sensor, 48 h; neutral wells = 0, positive control = 100 | activation (reporter increase), % at 12.5 µM | 340,000 compounds, 0.3% hits | AID 602342, 2012;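 active = mean replicate activation score at least 90 and every replicate individually at or above 90; inconclusive = only one of the two criteria met; inactive = neither criterion met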;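 also: higher luciferase means less miR-122 activity so hits act as miR-122 inhibitors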
Cneo AK release: Cryptococcus neoformans cell lysis inducers, primary screen, AK release luminescence, single concentration | lysis activity, % at 15 µM | C. neoformans lysis, adenylate kinase release luminescence, 4 h; normalised: neutral wells 0, clomiphene wells 100 | 360,000 compounds, 0.2% hits;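 active = mean lysis activity across replicates of at least 80%, whatever share of replicates individually reach that level; inactive = mean lysis activity below 80%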
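Material – log-phase Cryptococcus neoformans yeast cells · Input – 5 × 10^6 yeast cells/mL · Medium – fresh YPD growth medium · Doses – single compound concentration per well · Timing – static 4 h at 37 °C with compound, 1 h detection · Detection – adenylate kinase release luminescence · Read-out – signal increase indicating cell lysis · Control set – Clomiphene as positive lysis control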
E-selectin induc: E-selectin induction in HUVECs, primary screen, imaging, HUVEC, immunofluorescence imaging, single point | P16581 | normalized: neutral wells 0, TNF-alpha wells 100 | activation, % at 7.58 µM | 260,000 compounds, 0.37% hits | AID 686992, 2013;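 active = mean E-selectin-positive cell signal at least 10% of the positive control, reached in at least 60% of replicates, without over 20% cell loss; inconclusive = no rule given, readout overlaps actives, possibly toxicity-flagged; inactive = the rest, including those meeting only one limit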
Target sequence (P16581 whole entry, looked up): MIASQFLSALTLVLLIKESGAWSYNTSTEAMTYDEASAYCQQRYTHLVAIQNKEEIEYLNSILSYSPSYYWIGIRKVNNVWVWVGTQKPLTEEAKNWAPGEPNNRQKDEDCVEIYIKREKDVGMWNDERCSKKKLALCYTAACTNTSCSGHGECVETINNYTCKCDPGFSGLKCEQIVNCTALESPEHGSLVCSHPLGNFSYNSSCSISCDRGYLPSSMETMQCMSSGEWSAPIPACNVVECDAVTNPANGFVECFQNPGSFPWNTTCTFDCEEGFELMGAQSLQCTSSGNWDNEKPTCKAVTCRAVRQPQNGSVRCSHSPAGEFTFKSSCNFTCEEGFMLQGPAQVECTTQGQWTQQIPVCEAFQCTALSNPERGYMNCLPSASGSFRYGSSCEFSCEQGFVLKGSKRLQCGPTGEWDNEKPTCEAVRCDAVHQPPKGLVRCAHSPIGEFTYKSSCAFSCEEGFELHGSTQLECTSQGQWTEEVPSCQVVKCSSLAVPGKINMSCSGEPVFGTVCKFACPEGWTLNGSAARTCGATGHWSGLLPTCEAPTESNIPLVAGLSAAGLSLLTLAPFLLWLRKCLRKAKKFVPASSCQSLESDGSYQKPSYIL
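System: HUVEC / Compound: single concentration / Signal: immunofluorescence imaging / Read-out: percent E-selectin-positive cells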
Ecoli rRNA inh: reduced GFP signal of wild-type E. coli, primary screen, bacterial rRNA inhibitor project, GFP/RFP fluorescence, OD600, single point. E. coli WT GFP vs humanized-ribosome RFP mutants, 24 h; stronger effect = lower value; DMSO median 0, no signal -100. 350,000 compounds, 1.6% hits. AID 720706, 2013. GFP signal change (wild-type ribosome), % (test concentration not listed);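 active = significant combined selectivity score with lowered wild-type GFP, culture density cut under 30%, mutant RFP and density less affected; inactive = any of these conditions unmet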
Large screens that a line does not name were inactive; ! = not confirmed by another sample; [ ] = remark or other dose. Shown are actives, neighbours in structure and some others; about 3.1% of the full set was active somewhere.

C[C@H]1CCCCO[C@@H](CN(C)Cc2ccc3c(c2)OCO3)[C@@H](C)CN([C@@H](C)CO)C(=O)c2cc(NS(=O)(=O)c3cccs3)ccc2O1	DENV2 CPE rescue 59! (no result: E-selectin induc)
C[C@H]1CN([C@@H](C)CO)C(=O)Cc2cc(NC(=O)CCCN(C)C)ccc2O[C@@H]1CN(C)C(=O)NC1CCCCC1	none
CCC(=O)N1[C@H](CO)[C@H](c2ccccc2)C12CN(C(=O)Nc1ccccc1F)C2	DENV2 CPE rescue 27 (no result: miR122 inh, Cneo AK release)
COc1cccc(C(=O)Nc2ccc3c(c2)OC[C@H](C)N(CCc2ccccc2)C[C@@H](C)[C@@H](OC)CN(C)C3=O)c1	Ecoli rRNA inh -25! (no result: miR122 inh)
C[C@@H]1CCCCO[C@H](CN(C)Cc2ccc(C(=O)O)cc2)[C@H](C)CN([C@@H](C)CO)C(=O)c2cc(NC(=O)Nc3ccc(C(F)(F)F)cc3)ccc2O1	DENV2 CPE rescue 41!
CCC(=O)N1CC2(C1)[C@H](c1ccccc1)[C@@H](CO)N2C(=O)NC(C)C	DENV2 CPE rescue 29 (no result: miR122 inh, Cneo AK release)
O=C(C[C@H]1CC[C@H]2[C@@H](COC[C@H](O)CN2S(=O)(=O)c2cccc(Cl)c2)O1)N1CCOCC1	DENV2 CPE rescue 21
Cc1ccc(-c2c[n+](CC(=O)Nc3ccc(C)cc3C)c3n2CCC3)cc1	Ecoli rRNA inh -33
COc1cccc(C(=O)Nc2ccc3c(c2)OC[C@@H](C)N(CCc2ccccc2)C[C@@H](C)[C@@H](OC)CN(C)C3=O)c1	none (no result: miR122 inh)
C[C@@H]1CCCCO[C@H](CN(C)C(=O)Nc2ccc(F)cc2)[C@H](C)CN([C@H](C)CO)C(=O)c2cc(NC(=O)CCC(F)(F)F)ccc2O1	none (no result: E-selectin induc)
Cc1noc(C)c1NC(=O)Nc1cccc2c1O[C@H](CN(C)Cc1ccccc1)[C@@H](C)CN([C@H](C)CO)C2=O	miR122 inh 96.5[16.7 µM]
CCOC(=O)c1sc(=S)n(C)c1NC(=O)c1cccc(Br)c1	Ecoli rRNA inh -49
CCC(C)C(=O)OC1CCC=C2C=CC(C)C(CCC3CC(O)CC(=O)O3)C21 (stereo not drawn)	none (no result: miR122 inh, Cneo AK release)
COc1ccc2c3c([nH]c2c1)[C@H](CO)N(Cc1ccccc1)CC31CCN(C(=O)c2cccnc2)CC1	none (no result: DENV2 CPE rescue, miR122 inh, Cneo AK release, E-selectin induc)
CC(C)CNC(=O)[C@@H]1c2ccccc2C(=O)N(CC23CC4CC(CC(C4)C2)C3)[C@H]1c1ccc(CO)cc1	none (no result: miR122 inh, E-selectin induc, Ecoli rRNA inh)
CC1Cc2cc(S(=O)(=O)NCCc3ccccc3)ccc2N1C(=O)C1CC1 (stereo not drawn)	miR122 inh 132 (no result: Cneo AK release)
Cc1ccc(S(=O)(=O)N[C@@H]2CC[C@H](CCn3cc(-c4cccc(F)c4)nn3)O[C@H]2CO)cc1	none (no result: miR122 inh)
O=C(CCNC(=O)c1ccc([N+](=O)[O-])cc1)Nc1ccc(Cl)c(S(=O)(=O)N2CCOCC2)c1	none (no result: E-selectin induc)
CCC(=O)Nc1ccc2c(c1)C(=O)N(C)C[C@@H](OC)[C@H](C)CN(Cc1cncnc1)[C@@H](C)CO2	none (no result: DENV2 CPE rescue, Cneo AK release)
O=C(COc1ccc(S(=O)(=O)N2CCCC2)cc1)NCCC1=CCCCC1	Ecoli rRNA inh -20.2 (no result: E-selectin induc)
CN(/N=C/c1cc(Cl)ccc1O)C1=NS(=O)(=O)c2ccccc21	Ecoli rRNA inh -21
O=C(CN1CCCCCC1)Nc1ccccc1Oc1ccccc1	Ecoli rRNA inh -41
C[C@H](CO)N1C[C@H](C)[C@@H](CN(C)C(=O)NC2CCCCC2)Oc2ncc(C#CCN(C)C)cc2C1=O	none
Cc1cc(-c2nnc(SCC(=O)Nc3nc(-c4ccccc4)cs3)o2)no1	none (no result: E-selectin induc)
O=C(NCc1ccccn1)c1cc(-c2ccccc2)nc2ccccc12	none (no result: miR122 inh, Cneo AK release)
CN(C)CC(=O)Nc1ccc2c(c1)[C@H]1C[C@H](CC(=O)NC3CCCCC3)O[C@@H](CO)[C@H]1O2	DENV2 CPE rescue 86.5
CCOc1cc(S(=O)(=O)NCCc2ccccc2C)c(OCC)cc1-n1cnnn1	miR122 inh 126 (no result: DENV2 CPE rescue, E-selectin induc, Ecoli rRNA inh)
Cc1cc2c(=Cc3ccc(N(C)C)cc3)c3ccccc3n2[n+]1C	E-selectin induc 49 (no result: miR122 inh, Cneo AK release)
O=S(=O)(NC(=NCc1ccccc1)c1ccc(F)cc1)c1ccc(Cl)cc1	miR122 inh 147.9 (no result: E-selectin induc)
COc1cccc(NC(=O)N2CC(=O)N3[C@H](CO)[C@@H](c4ccc(C5=CCCC5)cc4)[C@H]3C2)c1	none (no result: miR122 inh, Cneo AK release)
C[C@H]1CN([C@@H](C)CO)C(=O)c2cc(NC(=O)C3CCCCC3)ccc2O[C@H]1CN(C)C	none
COc1ccc(-n2c(-c3ccc(C(C)(C)C)cc3)n[nH]c2=S)c(OC)c1	none (no result: E-selectin induc)
C[C@H](CO)N1C[C@H](C)[C@H](CN(C)C(=O)Nc2ccc3c(c2)OCO3)Oc2ncc(C#Cc3ccc(C(F)(F)F)cc3)cc2C1=O	none
C[C@H](CO)N1C[C@H](C)[C@@H](CN(C)Cc2ccc(Cl)c(Cl)c2)OCCCC[C@H](C)Oc2ccc(NC(=O)Nc3cccc4ccccc34)cc2C1=O	DENV2 CPE rescue 33
Cc1cccc(-c2ccc([C@@H]3[C@@H](CO)N4C(=O)CN(C(=O)c5cccnc5)C[C@H]34)cc2)c1	DENV2 CPE rescue 21 (no result: miR122 inh, Cneo AK release)
COc1ccc(OC)c(NC(=O)Cn2cc(C(=O)c3ccco3)c3ccccc32)c1	none (no result: DENV2 CPE rescue, E-selectin induc, Ecoli rRNA inh)
CCCNC(=O)C[C@H]1CC[C@@H]2[C@H](COc3ccc(NC(=O)c4cc(F)cc(F)c4)cc3C(=O)N2C)O1	none
Cn1c(=O)c2c(nc(N/N=C/c3ccncc3)n2Cc2ccccc2)n(C)c1=O	Ecoli rRNA inh -29
COc1ccc2c3c(n(C)c2c1)[C@@H](CO)N(C(=O)NC1CCCCC1)CC31CN(C)C1	DENV2 CPE rescue 32 (no result: miR122 inh, Cneo AK release)
C[C@@H]1CN([C@H](C)CO)C(=O)c2cccc(NC(=O)C3CC3)c2O[C@H]1CN(C)S(=O)(=O)c1cccs1	DENV2 CPE rescue 34
Cc1ccccc1NC(=S)N(Cc1ccccn1)Cc1ccccc1Cl	Ecoli rRNA inh -23 (no result: miR122 inh, Cneo AK release, E-selectin induc)
CO[C@@H](C(=O)N(C)C[C@@H]1OCc2ccccc2-c2c(n(C)c3ccccc23)C(=O)N([C@@H](C)CO)C[C@@H]1C)c1ccccc1	none (no result: miR122 inh)
COc1ccc2c3c(n(C)c2c1)[C@H](CO)N(C(=O)C1CC1)CC31CCN(C(=O)c2ccncc2)CC1	DENV2 CPE rescue 32 (no result: miR122 inh, Cneo AK release)
CCCN1C(=O)c2ccc(C(=O)Nc3ccccc3C(=O)O)cc2C1=O	Ecoli rRNA inh -21.2
Cc1ccc(CNS(=O)(=O)CCNC(=O)c2ccc3c(c2)OCO3)cc1	none
COc1ccc(S(=O)(=O)N(C)C[C@@H]2Oc3c(NC(=O)CCCCCC(=O)Nc4ccccc4N)cccc3C(=O)N([C@H](C)CO)C[C@@H]2C)cc1	DENV2 CPE rescue 35.5 (no result: miR122 inh, Cneo AK release)
O=C(c1cccnc1)N1CC2(C1)[C@H](c1ccccc1)[C@H](CO)N2C(=O)C1CCC1	DENV2 CPE rescue 44 (no result: miR122 inh, Cneo AK release)
O=C(c1cn(-c2ccccc2)nc1-c1cccs1)N1CCOCC1	none (no result: DENV2 CPE rescue, E-selectin induc, Ecoli rRNA inh)
COc1ccccc1N1CCN(C(=O)c2[nH]c(C(F)(F)F)nc2-c2ccccc2)CC1	none
COc1ccc(CNC(=O)Cn2ccc(N)nc2=O)cc1	E-selectin induc 39

High-throughput results: PubChem, Broad Institute
